Rows were chosen to be rich in hits. Some 2.8% of all compounds tested hit in one or more screens of this group.
AI-2 QS mod = Vibrio harveyi AI-2 quorum sensing modulators, primary screen, JMH597 strain, luminescence/OD600 ratio; Vibrio harveyi JMH597 AI-2 luminescence/OD600 ratio, 9 h; hits give low values; strain lacks LuxN and CqsS sensors; 0 = neutral-control median; activity change, % at 7.5 µM; actives 0.4% (n = 300,000); AID 2094, 2009; in the data active = activity change below about -75%, passing the limit was not always enough; inconclusive = no clear call, values can overlap the other calls;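 note: luminescence divided by OD600 gain over 9 h not by final OD600 alone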
pCIP destab = p/CIP-EGFP fusion destabilizers, primary screen, fluorescence, F442A cells; AID 1984, 2009; 16 h; actives 0.01% (n = 290,000); decrease of EGFP signal, % at 10 µM;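 active = EGFP signal decrease of at least 30% at 10 µM or well 3 SD below plate mean, unless failing retest; inactive = the rest, including hits failing retest or dose response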
UBC13 polyUb = UBC13 polyubiquitin chain formation inhibitors, primary screen, biochemical, TR-FRET, uHTS. actives 0.47% (n = 330,000). AID 485273, 2010. inhibition, % at 20 µM; in the data active = inhibition above about 45%, passing the limit was not always enough; inconclusive = no clear call, values can overlap the other calls
PP1 counter = PP1-alpha phosphatase inhibitors, primary screen, counter-screen for PP5 inhibitor project, biochemical, fluorescence, OMFP substrate, single point. purified PP1alpha. inhibition, % at 6.7 µM. actives 0.9% (n = 320,000). AID 2235, 2010;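 active = inhibition above the mean inhibition of all tested compounds plus 3 SD, computed separately for each screening campaign, cut at about 15% in these data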
T cruzi repl = inhibitors of intracellular T. cruzi growth, primary screen, luminescence, NIH3T3 host cells; actives 1.4% (n = 300,000); T. cruzi beta-gal in NIH3T3, 90 h; inhibition, % (test concentration not listed);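 active = mean inhibition across valid replicates above about 55%, limit read from the data; inconclusive = mean below that limit but half or more replicates reach it; inactive = mean below it, under half of replicates reach it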;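 note: signal also drops with host cell toxicity which is not excluded here; higher percent means less beta-gal luminescence so fewer parasites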
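System: Mouse NIH/3T3 fibroblasts infected with β-gal-expressing T. cruzi Tulahuen C4 | Quantity: NIH/3T3 cells, 5,000 per well | Reagent: 5000 reporter trypomastigotes per well | Dosing: Compound pinned at 50 nL/well, DMSO | Schedule: 3 h host attachment, then at least 90 h co-culture | Detection: GalScreen luminescence, 60 min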
Of the large screens only hits and unclear results are named; the others gave an inactive call.

O=C(CC1C(=O)NCCN1C/C=C/c1ccccc1)NCCCC1CCCC1 (stereo unspecified)	none
O=C(/C=C/c1ccco1)Nc1ccc2c(c1)OCO2	none
COc1cc2c(cc1OC)[C@@H]1Cc3ccc(OC)c(OC)c3CN1CC2	T cruzi repl 56
CCN1CCN(C(=O)C(=O)c2cn(CC(=O)N3CCCCCC3)c3ccccc23)CC1	none
CCN(CC)C(=O)C1CCCN(Cc2ccc(N(C)C)cc2)C1 (stereo unspecified)	T cruzi repl 71
CCOCCN(C(=O)c1ccccc1Cl)c1cccc(C)c1C	none
CN(CCNC(=O)c1cn(C)c2ccc(S(=O)(=O)N(C)C)cc2c1=O)CCc1ccccc1	none
COC1CCCN(Cc2c(C(=O)N3CCN(C4CCCCC4)CC3)nc3ccccn23)C1 (stereo unspecified)	none
COc1ccc(CN2CCCC(C(=O)Nc3cccc(-n4cccn4)c3)C2)cc1 (stereo unspecified)	none
O=C1CCN(S(=O)(=O)c2ccccc2)CCN1CCOCc1cccc(F)c1	none
COc1ccc(Cc2c(N)nc(N)nc2N)cc1	none
COc1ccc(N=c2cc(-c3ccc(OC)cc3)oc3ccccc23)cc1	none
N#CCc1ccc(OC(=O)c2cnccc2C(F)(F)F)cc1	none
CCOC(=O)C1CCCN(Cc2ccc(O)c(OC)c2)C1 (stereo unspecified)	T cruzi repl 58
NC(=O)c1ccccc1OC1CCC1	none
Cc1ccc(SCCOCCN2CCc3ccccc3C2)cc1	T cruzi repl 61
C/C(=N\Nc1cccc(Cl)c1)c1ccncc1	T cruzi repl 59
O=C(CN1C(=O)C(=O)N(Cc2ccccc2)C1=O)c1ccc[nH]1	none (no result: AI-2 QS mod, pCIP destab, T cruzi repl)
CCOCCCNCc1ccc(OCCC(C)C)c(OC)c1	T cruzi repl 63
CC1CCCN(C(=O)CCS(=O)(=O)c2cc3c(cc2Cl)NC(=O)CO3)C1 (stereo unspecified)	none
COc1ccc(C2CC(c3cccs3)=NN2C(=O)CSc2nc3ccccc3s2)cc1 (stereo unspecified)	none
C=CCC(C(=O)OC)(C(=O)OC)c1ccc([N+](=O)[O-])cc1[N+](=O)[O-]	T cruzi repl 58.8 (no result: AI-2 QS mod)
Cc1ccc(O)c(-c2[nH]ncc2C(=O)c2ccc(Br)cc2)c1	none
Cc1c(C)n(CCc2ccccc2)c2ncnc(NCCO)c12	none
CCOc1ccccc1CN1C(=O)NC(C)(c2ccccc2)C1=O (stereo unspecified)	none
Cc1ccc2oc(C(=O)NCc3ccc4c(c3)OCO4)c(C)c2c1	none
Cc1nn(C(C)C)c(C)c1CN1CCC(C(=O)Nc2cccc(-c3cccc(F)c3)c2)CC1	T cruzi repl 55.3
CC(OC(=O)c1ccncc1)C(=O)NC1CCCC1 (stereo unspecified)	none
Cc1cc(N2C(=O)C(O)=C(C(=O)c3cc4ccccc4o3)C2c2cccs2)no1 (stereo unspecified)	PP1 counter 18.7
CC(C)(C)NC(=O)C(c1ccc(F)cc1)N(CCc1ccccc1)C(=O)c1ccn[nH]1 (stereo unspecified)	none
COc1cccc(-c2nc(N3CC(C)CC(C)C3)c3ccccc3n2)c1O (stereo unspecified)	T cruzi repl 55 (no result: PP1 counter)
CC1CCCCN1S(=O)(=O)c1ccc(C(=O)N(CCCN(C)C)c2nc3ccc(Br)cc3s2)cc1 (stereo unspecified)	UBC13 polyUb 52
CCN(CC)c1nc(-c2ccccc2)ncc1S(=O)(=O)c1ccc(C)cc1	T cruzi repl 58
COc1ccc(S(=O)(=O)N2CCCCC2)cc1NS(=O)(=O)c1ccc(CNC(C)=O)cc1	none (no result: AI-2 QS mod, pCIP destab, PP1 counter, T cruzi repl)
COc1ccc(C(=O)c2ccc([N+](=O)[O-])cc2Cl)cc1	T cruzi repl 60
O=C(Nc1nc(-c2ccc(F)cc2)cs1)C1CCN(C(=O)c2ccc(F)cc2)CC1	T cruzi repl 55 (no result: pCIP destab)
COc1ccccc1Cn1c(/C=C/c2ccccc2)nc2ccccc21	none
Cc1ccc(-c2c[n+]3c(n2-c2ccccc2)SCC3)cc1	T cruzi repl 65.8
O=C(/C=C/c1ccccc1)NC(NC(=S)Nc1ccc(Cl)cc1Cl)C(Cl)(Cl)Cl (stereo unspecified)	T cruzi repl 78
COc1cc(OC)cc(C(=O)Nc2cccc3cccnc23)c1	none
Cc1ccc(S(=O)(=O)N2[C@@H](c3ccc4c(c3)OCO4)C(C(=O)O)=C[C@H]2CC2CCCC2)cc1	none (no result: AI-2 QS mod, pCIP destab, PP1 counter, T cruzi repl)
CCOc1ccccc1NC(=O)C(=O)N/N=C/c1cc(Br)ccc1O	T cruzi repl 63
O=C(NC1CCCC1)C(c1ccncc1)N(Cc1ccco1)C(=O)c1ccc(-c2ccccc2)[nH]1 (stereo unspecified)	T cruzi repl 56
Cc1onc(-c2ccccc2)c1C(=O)Nc1ccc(S(=O)(=O)Nc2nccs2)cc1	none
Cc1[nH]n(-c2nc(-c3ccc(Cl)cc3)cs2)c(=O)c1N=Nc1ccc(O)cc1	T cruzi repl inconclusive
Brc1cc2c(cc1Br)OCCOCCOCCOCCO2	none
CCc1noc(C)c1C(=O)N1CCCC(C(=O)c2cc(F)ccc2OC)C1 (stereo unspecified)	T cruzi repl 55
CCOc1ccc(-n2c(-c3ccc(Br)cc3)c[n+]3c2CCCCC3)cc1	T cruzi repl 83
Cc1cc(Nc2nc3ccccc3nc2Cl)n(-c2ccc([N+](=O)[O-])cc2)n1	T cruzi repl 55.5
C/C(=N\NC(=S)Nc1ccccc1C)c1ccc(O)cc1	UBC13 polyUb 50
CCCCC(CCC(=O)O)(C(=O)OCC)c1csc(Nc2ccc(C)cc2)n1 (stereo unspecified)	none
Cc1ccccc1OCC(=O)Nc1c2c(nn1C(C)(C)C)CS(=O)(=O)C2	none
CCCCC(=O)/C=C/n1c(=S)oc2ccccc21	AI-2 QS mod -90.3
CCN(CC1CCCO1)C(=O)c1cc(COc2ccc(F)cc2F)on1 (stereo unspecified)	none
CC(=O)C1=C(C)NC(SCC(=O)c2ccc(-c3ccccc3)cc2)=C(C#N)C1c1cccnc1 (stereo unspecified)	PP1 counter 27 (no result: AI-2 QS mod, T cruzi repl)
COc1ccc(N2CCCC2=N)c(OC)c1	none
CCC(C)(C)n1nnnc1C(c1ccc(C)cc1)N(Cc1ccco1)Cc1cccs1 (stereo unspecified)	T cruzi repl 55
CCc1ccc(S(=O)(=O)N2CCCC(N3CCN(c4ccc(OC)cc4)CC3)C2)cc1 (stereo unspecified)	none
O=C(Nc1ccccc1)C1CCCN1S(=O)(=O)c1cccs1 (stereo unspecified)	none (no result: pCIP destab)
COc1ccc(OCC(=O)NNC(=S)NC(=O)C2CCCCC2)cc1	none
COC/C=C/C1=CC2=CC(=O)C(C)(OC(=O)c3cnc4ccccc4n3)C(=O)C2=CN1c1ccc(CO)cc1 (stereo unspecified)	PP1 counter 20
O=C(CNC(=O)c1cccs1)OCc1ccc(Cl)cc1	AI-2 QS mod -79
N#CC1(NC(=O)COc2ccc(S(=O)(=O)N3CCCC3)cc2[N+](=O)[O-])CCCCC1	none (no result: pCIP destab)
O=C(O)C1Nc2c(O)cccc2C2C=CCC12 (stereo unspecified)	UBC13 polyUb inconclusive, PP1 counter 50 (no result: AI-2 QS mod, T cruzi repl)

Source: PubChem BioAssay
